Results as given in ChEMBL document CHEMBL3352181, “Novel phenyl and pyridyl substituted derivatives of isoindolines: Synthesis, antitumor activity and DNA binding features” (Eur J Med Chem, 2014).
Activity calls are given as the source filed them. No cut-off for these calls is given here.

test system: BJ; experiment: Antiproliferative activity against human BJ cells assessed as inhibition of cell proliferation after 72 hrs by MTT assay; assay type: cell-based; details: Homo sapiens, BJ, 72 h
Summary of the method: (§1)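 Cells grown as monolayers in DMEM with 10% FBS, 2 mM L-glutamine, penicillin/streptomycin, 37 °C, 5% CO2. Seeded at 5000/well on day 0. Compounds added after 24 h as five serial dilutions (0,01 to 100 µM), DMSO ≤0.1%, then 72 h. MTT read-out converted to percentage growth. IC50 by linear regression; quadruplicates in three experiments.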

Compound	IC50 [µM]
Cl.N=C(N)c1ccc(/N=C2\c3ccccc3CN2c2ccc(C(=N)N)nc2)cn1	> 100
CC(=O)Nc1ccc(/N=C2\c3ccccc3CN2c2ccc(NC(C)=O)nc2)cn1	> 100
N#Cc1ccc(/N=C2\c3ccccc3CN2c2ccc(C#N)nc2)cn1	9

same assay, conditions: human, bj, 72 h

Compound	inhibition (INH)
Cl.N=C(N)c1ccc(/N=C2\c3ccccc3CN2c2ccc(C(=N)N)nc2)cn1	Dose-dependent effect
CC(=O)Nc1ccc(/N=C2\c3ccccc3CN2c2ccc(NC(C)=O)nc2)cn1	Dose-dependent effect
N#Cc1ccc(/N=C2\c3ccccc3CN2c2ccc(C#N)nc2)cn1	Dose-dependent effect

test system: MCF7; experiment: Antiproliferative activity against human MCF7 cells assessed as inhibition of cell proliferation after 72 hrs by MTT assay; assay type: functional, cell-based; details: not given; summary of the method: as §1

Compound	inhibition
Cl.N=C(N)c1ccc(/N=C2\c3ccccc3CN2c2ccc(C(=N)N)nc2)cn1	Dose-dependent effect
CC(=O)Nc1ccc(/N=C2\c3ccccc3CN2c2ccc(NC(C)=O)nc2)cn1	Dose-dependent effect
N#Cc1ccc(/N=C2\c3ccccc3CN2c2ccc(C#N)nc2)cn1	Dose-dependent effect

same assay, conditions: Homo sapiens, MCF7, 72 h

Compound	IC50 [µM]
Cl.N=C(N)c1ccc(/N=C2\c3ccccc3CN2c2ccc(C(=N)N)nc2)cn1	42.1
CC(=O)Nc1ccc(/N=C2\c3ccccc3CN2c2ccc(NC(C)=O)nc2)cn1	16
N#Cc1ccc(/N=C2\c3ccccc3CN2c2ccc(C#N)nc2)cn1	40.5

test system: Nucleic Acid; experiment: Induction of DNA intercalation in supercoiled pUC19 DNA in presence of human topoisomerase 1 assessed as effect on topoisomerase 1-mediated DNA relaxation at 5 to 50 uM by agarose gel electrophoresis; assay type: nucleic-acid assay; details: Escherichia coli
Summary of the method: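 Supercoiled pUC19 incubated with human topoisomerase I and graded compound concentrations. Stopped with SDS/proteinase K. DNA forms resolved on 1% agarose in TBE, 2 h at 120 V, stained post-run with ethidium bromide and viewed under UV. Camptothecin was the topo I poison control.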

Compound	Activity
Cl.N=C(N)c1ccc(/N=C2\c3ccccc3CN2c2ccc(C(=N)N)nc2)cn1	Active
CC(=O)Nc1ccc(/N=C2\c3ccccc3CN2c2ccc(NC(C)=O)nc2)cn1	inactive

test system: Calf thymus DNA; experiment: Binding affinity to calf thymus DNA assessed as change in melting temperature at drug/ base pair ratio of 0.25 by spectrophotometry; assay type: nucleic-acid assay; details: Bos taurus
Summary of the method: (§2)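 CT-DNA absorbance followed at 260 nm from 20 to 100 °C, rising 1 °C per min, in BPE buffer, with or without compound at drug/base-pair ratio 0.25 or 0.5. Tm taken as midpoint of the hyperchromic transition from first-derivative plots. ΔTm is Tm with compound minus Tm of DNA alone.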

Compound	ΔTm [°C]
Cl.N=C(N)c1ccc(/N=C2\c3ccccc3CN2c2ccc(C(=N)N)nc2)cn1	8.8

test system: HeLa; experiment: Antiproliferative activity against human HeLa cells assessed as inhibition of cell proliferation after 72 hrs by MTT assay; assay type: functional, cell-based; details: not given; summary of the method: as §1

Compound	inhibition
Cl.N=C(N)c1ccc(/N=C2\c3ccccc3CN2c2ccc(C(=N)N)nc2)cn1	Dose-dependent effect
CC(=O)Nc1ccc(/N=C2\c3ccccc3CN2c2ccc(NC(C)=O)nc2)cn1	Dose-dependent effect
N#Cc1ccc(/N=C2\c3ccccc3CN2c2ccc(C#N)nc2)cn1	Dose-dependent effect

same assay, conditions: Homo sapiens, HeLa, 72 h

Compound	IC50 [µM]
Cl.N=C(N)c1ccc(/N=C2\c3ccccc3CN2c2ccc(C(=N)N)nc2)cn1	68.8
CC(=O)Nc1ccc(/N=C2\c3ccccc3CN2c2ccc(NC(C)=O)nc2)cn1	> 100
N#Cc1ccc(/N=C2\c3ccccc3CN2c2ccc(C#N)nc2)cn1	4.46

test system: not listed separately; experiment: (§3) Antiproliferative activity against human SW620 cells assessed as inhibition of cell proliferation after 72 hrs by MTT assay; assay type: functional, cell-based, SW-620; details: Homo sapiens, SW-620, 72 h; summary of the method: as §1

Compound	IC50 [µM]
Cl.N=C(N)c1ccc(/N=C2\c3ccccc3CN2c2ccc(C(=N)N)nc2)cn1	> 100
CC(=O)Nc1ccc(/N=C2\c3ccccc3CN2c2ccc(NC(C)=O)nc2)cn1	> 100
N#Cc1ccc(/N=C2\c3ccccc3CN2c2ccc(C#N)nc2)cn1	83.8

test system: SW-620; experiment: as §3; assay type: functional, cell-based; details: not given; summary of the method: as §1

Compound	inhibition
Cl.N=C(N)c1ccc(/N=C2\c3ccccc3CN2c2ccc(C(=N)N)nc2)cn1	Dose-dependent effect
CC(=O)Nc1ccc(/N=C2\c3ccccc3CN2c2ccc(NC(C)=O)nc2)cn1	Dose-dependent effect
N#Cc1ccc(/N=C2\c3ccccc3CN2c2ccc(C#N)nc2)cn1	Dose-dependent effect

test system: HepG2; experiment: Antiproliferative activity against human HepG2 cells assessed as inhibition of cell proliferation after 72 hrs by MTT assay; assay type: functional, cell-based; details: not given; summary of the method: as §1

Compound	inhibition
Cl.N=C(N)c1ccc(/N=C2\c3ccccc3CN2c2ccc(C(=N)N)nc2)cn1	Dose-dependent effect
CC(=O)Nc1ccc(/N=C2\c3ccccc3CN2c2ccc(NC(C)=O)nc2)cn1	Dose-dependent effect
N#Cc1ccc(/N=C2\c3ccccc3CN2c2ccc(C#N)nc2)cn1	Dose-dependent effect

same assay, conditions: HepG2, 72 h

Compound	IC50 [µM]
Cl.N=C(N)c1ccc(/N=C2\c3ccccc3CN2c2ccc(C(=N)N)nc2)cn1	33.9
CC(=O)Nc1ccc(/N=C2\c3ccccc3CN2c2ccc(NC(C)=O)nc2)cn1	30.4
N#Cc1ccc(/N=C2\c3ccccc3CN2c2ccc(C#N)nc2)cn1	5.51

target: T1, DNA topoisomerase 1 (Homo sapiens) (UniProt P11387); experiment: Inhibition of human topoisomerase 1 assessed as topoisomerase poison activity by measuring generation of open circular DNA using supercoiled pUC19 DNA at 5 to 50 uM by agarose gel electrophoresis; details: not given
T1 sequence (whole entry): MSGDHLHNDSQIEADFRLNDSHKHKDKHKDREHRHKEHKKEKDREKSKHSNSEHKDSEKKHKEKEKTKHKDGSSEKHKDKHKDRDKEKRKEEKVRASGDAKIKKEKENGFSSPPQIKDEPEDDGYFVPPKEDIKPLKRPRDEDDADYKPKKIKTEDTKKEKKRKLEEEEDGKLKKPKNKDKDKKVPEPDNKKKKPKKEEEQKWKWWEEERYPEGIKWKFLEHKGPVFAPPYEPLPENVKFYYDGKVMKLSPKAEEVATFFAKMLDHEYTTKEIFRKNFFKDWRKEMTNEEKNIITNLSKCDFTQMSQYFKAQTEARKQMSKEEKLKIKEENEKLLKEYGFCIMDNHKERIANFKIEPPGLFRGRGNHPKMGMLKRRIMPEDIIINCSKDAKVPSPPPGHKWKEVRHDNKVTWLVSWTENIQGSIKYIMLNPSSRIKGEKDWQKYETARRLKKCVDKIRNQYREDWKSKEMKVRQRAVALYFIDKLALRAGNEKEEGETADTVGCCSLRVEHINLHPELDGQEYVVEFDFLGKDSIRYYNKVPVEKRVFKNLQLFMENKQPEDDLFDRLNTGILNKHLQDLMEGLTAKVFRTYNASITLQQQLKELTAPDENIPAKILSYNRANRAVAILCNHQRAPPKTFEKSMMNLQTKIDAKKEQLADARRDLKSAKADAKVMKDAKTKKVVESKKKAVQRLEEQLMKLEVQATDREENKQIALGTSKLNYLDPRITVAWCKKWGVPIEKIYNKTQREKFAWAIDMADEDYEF
Summary of the method: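 Supercoiled pUC19 plasmid was incubated with human topoisomerase I and graded compound concentrations. Reactions were stopped with SDS and proteinase K. DNA forms were resolved on 1% agarose in TBE (2 h, 120 V), post-stained with ethidium bromide and photographed under UV. Poisoning was read as appearance of nicked DNA, with camptothecin as the positive control.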

Compound	inhibition
Cl.N=C(N)c1ccc(/N=C2\c3ccccc3CN2c2ccc(C(=N)N)nc2)cn1	inactive
CC(=O)Nc1ccc(/N=C2\c3ccccc3CN2c2ccc(NC(C)=O)nc2)cn1	inactive

test system: Calf thymus DNA; experiment: Binding affinity to calf thymus DNA assessed as change in melting temperature at drug/ base pair ratio of 0.5 by spectrophotometry; assay type: nucleic-acid assay; details: Bos taurus; summary of the method: as §2

Compound	ΔTm [°C]
Cl.N=C(N)c1ccc(/N=C2\c3ccccc3CN2c2ccc(C(=N)N)nc2)cn1	14.6
CC(=O)Nc1ccc(/N=C2\c3ccccc3CN2c2ccc(NC(C)=O)nc2)cn1	0

test system: Calf thymus DNA; experiment: Binding affinity to calf thymus DNA at 50 uM circular dichroism spectroscopy; assay type: nucleic-acid assay; details: Bos taurus
Summary of the method: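 CD spectra recorded from 480 to 230 nm, 10 mm path, 20 °C, in BPE buffer. CT-DNA (50 µM) incubated with compound rising from 1 to 60 µM or to 80 µM. Compound without DNA served as the control for intrinsic CD.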

Compound	Activity
Cl.N=C(N)c1ccc(/N=C2\c3ccccc3CN2c2ccc(C(=N)N)nc2)cn1	Active
